The values that follow come from PMC3672268 (Molecular pharmaceutics, 2013).

Format in all cases: in vivo, C57BL/6N mice
A short description of data set [1]: Body weight in BLM-induced mouse PF model. As to conditions: mice that received BLM, no SCGB3A2 treatment. Summed up: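 C57BL/6N mice (7–8 weeks old, n = 10 per group) received one intratracheal dose of BLM (1.5 units/kg) by intubation, or PBS as control. Body weight was tracked over the 21-day study and expressed relative to the group's average day 0 weight, which was set as 100%.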

In a further data set the test system is Mmp2 mRNA. The experiment in a line: Quantitative RT-PCR of Mmp2 mRNA in lungs of PF model. As to conditions: for increase of Mmp2 mRNA level vs PBS-treated control lungs: qRT-PCR normalised to β-actin, mean ± SD. Summed up:
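Mouse lung Mmp2 mRNA was measured by qRT-PCR (Superscript II RT) with gene-specific Mmp2 and β-actin primers. Cycling was 50 °C for 2 min and 95 °C for 10 min, then 40 cycles of 95 °C for 15 s and 60 °C for 40 s. Values were normalised to β-actin by ΔΔCt, with day-21 PBS lungs set as 1. Samples were taken on days 7/14/21 post-BLM; mean ± SD.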
In general terms: Quantitative PCR measures a nucleic acid by following its amplification.

Data set [2] has as its system MMP-2. The experiment in a line: Western blot of active MMP-2 protein in lungs. The settings on record: day 21 PF model, SCGB3A2-treated. Summed up: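 Minced lung was lysed in RIPA buffer (Tris, NaCl, SDS, deoxycholate, Triton X-100, EDTA, NaF, orthovanadate) with protease inhibitors. Lysates were reduced, run on 10% SDS-PAGE, transferred to PVDF and blocked in TBS-Tween with 5% milk. Blots were probed with rabbit anti-MMP-2 ([…]) and β-actin, then an HRP secondary, and read by chemiluminescence on film or imager. Lungs were taken on day 21.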
Background: Immunoblotting shows a protein as a band on a membrane.

Data set [3] addresses MMP-2 (Mus musculus, UniProt P33434). Put plainly: Fluorescence microscopy of cleaved MMP-P12 in lung sections. As to conditions: SCGB3A2-treated lung sections. The procedure, abridged:
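Fibrotic mouse lungs were frozen, and 10 μm sections were air-dried, fixed in cold acetone for 20 min, air-dried for 30 min at RT and blocked with 10% BSA for 30 min. Sections were incubated with rabbit anti-MMP2 (10 μg/mL) for 60 min at RT in the dark, then Cy3 donkey anti-rabbit, and mounted in DAPI. Cy5.5 from the cleaved probe was viewed directly by epifluorescence at ×400.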

For another data set, the system named is collagen fibers. Put plainly: Masson's trichrome staining of collagen in lung sections. The settings on record: day 21; SCGB3A2 0.25 mg/kg/day i.v. for five days from day 7 after BLM. Summed up:
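Lungs were inflated and fixed in 4% paraformaldehyde, embedded in paraffin, cut into 4-μm whole-lung sections and stained with Masson's trichrome (collagen blue), with H&E alongside. Lungs were collected on day 21.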

Chain of MMP-2 (Mus musculus, UniProt P33434) (P33434 110-662): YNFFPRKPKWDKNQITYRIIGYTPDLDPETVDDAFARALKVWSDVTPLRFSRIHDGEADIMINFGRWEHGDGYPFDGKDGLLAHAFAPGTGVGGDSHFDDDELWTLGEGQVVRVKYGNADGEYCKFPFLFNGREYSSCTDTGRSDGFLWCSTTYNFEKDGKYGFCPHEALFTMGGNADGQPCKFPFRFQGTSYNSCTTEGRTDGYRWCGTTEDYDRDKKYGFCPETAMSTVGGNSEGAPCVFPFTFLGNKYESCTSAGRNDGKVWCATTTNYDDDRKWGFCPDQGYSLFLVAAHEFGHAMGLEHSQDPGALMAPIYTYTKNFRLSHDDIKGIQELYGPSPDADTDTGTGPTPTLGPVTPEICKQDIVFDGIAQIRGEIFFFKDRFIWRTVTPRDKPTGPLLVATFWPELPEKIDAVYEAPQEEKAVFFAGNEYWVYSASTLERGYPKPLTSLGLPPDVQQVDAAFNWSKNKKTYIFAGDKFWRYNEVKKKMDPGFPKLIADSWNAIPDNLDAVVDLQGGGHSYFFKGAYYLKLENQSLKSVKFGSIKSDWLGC

For bleomycin [BLM], the “body weight loss by day 21” value in data set [1] is given as ~ 20%. Also, the “increase of Mmp2 mRNA level vs PBS-treated control lungs” value in the data set on Mmp2 mRNA (day 7 post-BLM administration) is 4.25±0.84 folds; with Mmp2 mRNA (day 14 post-BLM administration), 6±1.05 folds; in the data set with Mmp2 mRNA (day 21 post-BLM administration) it was 9±1.87 folds.

B1: SCGB3A2: purified recombinant mouse secretoglobin 3A2 protein, given as treatment for PF (protein, UniProt Q920H1 22-91, looked up)
Secretoglobin family 3A …: LLINRLPVVDKLPVPLDDIIPSFDPLKMLLKTLGISVEHLVTGLKKCVDELGPEASEAVKKLLEALSHLV
With B1, in the data set on MMP-2 [2], the “active MMP-2 protein expression vs no treatment group” value is given as “decreased”. Moreover, the “MMP-P12 cleavage (green) and MMP-2 (red) signals in lung sections” value with MMP-2 [3] was “weak”. Moreover, the “collagen expression in lungs vs BLM only-treated group” value in the data set on collagen fibers is “much lower”. In addition, the “Mmp2 mRNA expression vs no treatment group” value with Mmp2 mRNA (day 21 PF model, SCGB3A2-treated, qRT-PCR) is “decreased”.
